Measured values of several laboratories.
Matrix: PAMPA

Structure (SMILES)	conditions	Papp [×10⁻⁶ cm/s]
CCCCCCCOC(=O)c1ccc(O)cc1	5 µM, pH 7.4	1.9
C=C(CC(=O)OCc1oc(=O)oc1C)C(=O)OCc1oc(=O)oc1C	10 µM, 4 h	~15
Cc1c(S(=O)(=O)N2CCn3nccc3C2)cc(C(=O)NCc2c(F)ccc3cnn(C)c23)n1C	–	25
CCCCCCCCOC(=O)c1ccc(O)cc1	5 µM, pH 7.4	0.73
C=C(CC(=O)OCc1oc(=O)oc1C)C(=O)OC	10 µM, 4 h	~15
Cc1c(S(=O)(=O)N2CCn3cncc3C2)cc(C(=O)NCc2c(F)ccnc2N2CCCC2)n1C	–	19.1
C=C(CC(=O)OC)C(=O)OCc1oc(=O)oc1C	10 µM, 4 h	~15
Cc1c(S(=O)(=O)N2CCC(C)CC2)cc(C(=O)NCc2cccnc2N2CCCC2)n1C	–	32.8
O=C(OCc1ccccc1)c1ccc(O)cc1	5 µM, pH 7.4	3.79
C=C(CC(=O)OCOC(=O)C(C)(C)C)C(=O)O	10 µM, 4 h, pH 7.4	< 1
COc1ccccc1CNC(=O)c1cc(S(=O)(=O)N2CCn3nccc3C2)c(C)n1C	–	22.9
Cc1[nH]c(C)c(S(=O)(=O)Nc2ccc(C(F)(F)F)c(Cl)c2)c1C(=O)N1CCC(F)(F)C1	–	7.3
CCOC(=O)c1ccc(O)cc1	5 µM, pH 7.4	4.72
C=C(CC(=O)OC)C(=O)OCOC(=O)OC(C)C	10 µM, 4 h, pH 7.4	> 10
Cc1c(S(=O)(=O)N2CCc3[nH]ncc3C2)cc(C(=O)NCc2cccnc2N2CCCC2)n1C	–	14.4
CCCOC(=O)c1ccc(O)cc1	5 µM, pH 7.4	7.04
